ChEMBL document CHEMBL1142276, “Synthesis, cannabinoid receptor affinity, and molecular modeling studies of substituted 1-aryl-5-(1H-pyrrol-1-yl)-1H-pyrazole-3-carboxamides” (J Med Chem, 2008)
The source made the active and inactive calls. No cut-off for these calls is given here.

Assays:
Cannabinoid receptor 2 = Cannabinoid receptor 2 (Homo sapiens, UniProt P34972); assay: Displacement of [3H]CP-55940 from human recombinant CB2 receptor expressed in HEK cells; format: cell-based, HEK293
Method in brief: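 Membranes came from HEK cells transfected with human CB2. IC50 values were converted to Ki by Cheng-Prusoff. Values are means of at least three experiments, each in duplicate.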

Homo sapiens = species: Homo sapiens; assay: Ratio of Ki for human recombinant CB2 receptor to human recombinant CB1 receptor
Cannabinoid receptor 1 [1] = target: Cannabinoid receptor 1 (Homo sapiens, UniProt P21554); assay: biochemical; format: cell-based, HEK293
Cannabinoid receptor 1 [2] = target: Cannabinoid receptor 1 (Mus musculus, UniProt P47746); assay: Activity at mouse CB1 receptor in mouse N18TG2 cells assessed as forskolin-induced cAMP formation; format: functional, cell-based
Method in brief: (§1)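 Intact confluent mouse N18TG2 neuroblastoma cells were stimulated for 10 min at 37 °C with 1 µM forskolin in serum-free DMEM with 20 mM HEPES, 0.1 mg/mL BSA and 0.1 mM IBMX. Compounds were given at various concentrations, with vehicle 0.1% methanol. Cells were then extracted with ethanol and cAMP was measured by kit.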

[3] = target: Cannabinoid receptor 1 (Mus musculus) (UniProt P47746); assay: Activity at mouse CB1 receptor in mouse N18TG2 cells assessed as inhibition of forskolin-induced cAMP formation at 200 to 300 nM; format: functional, cell-based; method in brief: as §1
[4] = target: Cannabinoid receptor 1 (Mus musculus) (UniProt P47746); assay: Antagonist activity at mouse CB1 receptor in mouse N18TG2 cells assessed as forskolin-induced cAMP formation in presence of WIN-55212-2; format: functional, cell-based
Method in brief: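 Intact confluent N18TG2 cells were exposed to compound with or without the CB1 agonist WIN55,212-2 at 100 nM, in the presence and absence of 1 µM forskolin. Incubation was 10 min at 37 °C in serum-free DMEM with HEPES, BSA and IBMX, vehicle 0.1% methanol. cAMP in ethanol extracts was quantified by kit.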

Chain of Cannabinoid receptor 1 (Mus musculus, UniProt P47746) (P47746 whole entry): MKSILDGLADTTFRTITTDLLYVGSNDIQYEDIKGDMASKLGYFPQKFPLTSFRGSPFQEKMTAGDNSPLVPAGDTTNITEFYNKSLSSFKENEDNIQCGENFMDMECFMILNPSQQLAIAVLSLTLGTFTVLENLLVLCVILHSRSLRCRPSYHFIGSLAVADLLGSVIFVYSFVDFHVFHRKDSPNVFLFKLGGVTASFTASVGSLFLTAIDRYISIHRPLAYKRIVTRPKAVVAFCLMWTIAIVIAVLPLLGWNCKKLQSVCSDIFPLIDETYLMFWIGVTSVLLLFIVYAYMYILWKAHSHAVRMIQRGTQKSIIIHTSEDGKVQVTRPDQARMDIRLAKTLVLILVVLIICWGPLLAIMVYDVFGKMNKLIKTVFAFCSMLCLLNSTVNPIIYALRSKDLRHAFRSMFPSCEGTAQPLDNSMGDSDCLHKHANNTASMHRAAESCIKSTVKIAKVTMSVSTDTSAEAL
Chain of Cannabinoid receptor 1 (Mus musculus) (P47746 whole entry): as above
Chain of Cannabinoid receptor 1 (Homo sapiens, UniProt P21554) (P21554 whole entry): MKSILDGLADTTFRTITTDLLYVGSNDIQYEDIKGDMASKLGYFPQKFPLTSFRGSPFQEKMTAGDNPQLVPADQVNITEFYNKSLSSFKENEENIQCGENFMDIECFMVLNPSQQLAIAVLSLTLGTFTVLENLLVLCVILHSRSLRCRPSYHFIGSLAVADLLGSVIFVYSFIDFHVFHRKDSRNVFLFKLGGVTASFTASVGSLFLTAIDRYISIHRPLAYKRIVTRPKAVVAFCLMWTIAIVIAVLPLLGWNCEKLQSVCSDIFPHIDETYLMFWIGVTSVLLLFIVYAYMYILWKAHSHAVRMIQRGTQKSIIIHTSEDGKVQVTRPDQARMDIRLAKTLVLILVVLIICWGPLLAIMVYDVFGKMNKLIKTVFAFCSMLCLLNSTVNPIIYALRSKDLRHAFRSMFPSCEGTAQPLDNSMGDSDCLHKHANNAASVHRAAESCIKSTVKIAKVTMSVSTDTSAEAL
Chain of Cannabinoid receptor 2 (P34972 whole entry): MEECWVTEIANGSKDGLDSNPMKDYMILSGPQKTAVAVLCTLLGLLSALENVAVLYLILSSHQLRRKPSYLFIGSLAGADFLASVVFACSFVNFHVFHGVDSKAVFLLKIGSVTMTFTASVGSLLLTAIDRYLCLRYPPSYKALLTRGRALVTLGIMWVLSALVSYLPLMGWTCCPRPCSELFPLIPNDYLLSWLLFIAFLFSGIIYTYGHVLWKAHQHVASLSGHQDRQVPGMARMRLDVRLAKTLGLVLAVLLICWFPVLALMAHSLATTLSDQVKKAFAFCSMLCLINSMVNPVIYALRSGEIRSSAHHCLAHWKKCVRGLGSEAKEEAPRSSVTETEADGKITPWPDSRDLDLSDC

SMILES	Ki (Cannabinoid receptor 2) [µM]	IC50 (Cannabinoid receptor 2; read-out: IC50) [µM]	Ratio Ki (Homo sapiens)	IC50 (Cannabinoid receptor 1 [1]) [µM]	Ki (Cannabinoid receptor 1 [1]) [µM]	EC50 (Cannabinoid receptor 1 [2]) [µM]	Activity [3]	IC50 (Cannabinoid receptor 2; hek293)	Activity [4]
Cc1c(C(=O)NCc2ccc(Cl)c(Cl)c2)nn(-c2ccc(Cl)c(Cl)c2)c1-n1cccc1	0.15	0.19							
Cc1c(C(=O)NC2CCCCC2)nn(-c2c(Cl)cc(Cl)cc2Cl)c1-n1c(C)ccc1C	0.39	0.5							
Cc1c(C(=O)NC2CCCCC2)nn(-c2ccc(Cl)cc2Cl)c1-n1cccc1	0.064	0.081	1.14	0.1	0.056				
Cc1c(C(=O)NC2CCCCC2)nn(-c2ccc(F)cc2F)c1-n1cccc1	0.065	0.083							
O=C(NC1CCCCC1)c1cc(-n2cccc2)n(-c2ccc(Cl)cc2)n1	1.75	2.22	6.25	0.5	0.28				
Cc1c(C(=O)NCc2ccc(Cl)c(Cl)c2)nn(-c2ccc(F)cc2F)c1-n1c(C)ccc1C	> 3.94	> 5	> 113	0.062	0.035	> 0.06			
Cc1c(C(=O)NN2CCCCC2)nn(-c2ccc(F)cc2F)c1-n1c(C)ccc1C	> 3.94	> 5							
Cc1c(C(=O)NN2CCCCC2)nn(-c2c(Cl)cc(Cl)cc2Cl)c1-n1cccc1	> 3.94	> 5	> 2.19	3.2	1.8				
Cc1c(C(=O)NN2CCCCC2)nn(-c2ccc(Cl)cc2Cl)c1-n1c(C)ccc1C	0.98	1.24	25.8	0.067	0.038				
Cc1c(C(=O)NN2CCCCC2)nn(-c2c(Cl)cc(Cl)cc2Cl)c1-n1c(C)ccc1C	> 3.94	> 5	> 35.8	0.2	0.11				
Cc1c(C(=O)NCc2ccc(Cl)c(Cl)c2)nn(-c2ccc(Cl)c(Cl)c2)c1-n1c(C)ccc1C	1.37	1.74	4.89	0.5	0.28				
Cc1c(C(=O)NCC2CCCCC2)nn(-c2ccc(Cl)cc2)c1-n1cccc1	0.39	0.5	3.55	0.2	0.11				
Cc1c(C(=O)NN2CCCCC2)nn(-c2ccc(Cl)c(Cl)c2)c1-n1cccc1	0.02	0.025							
Cc1nn(-c2ccc(Cl)cc2)c(-n2cccc2)c1C(=O)NN1CCCCC1	> 3.94			> 5	> 2.82				
Cc1c(C(=O)NC2CCCCC2)nn(-c2ccc(Cl)cc2Cl)c1-n1c(C)ccc1C	0.087	0.11	2.07	0.074	0.042				
Cc1c(C(=O)NCc2ccc(Cl)c(Cl)c2)nn(-c2ccc(Cl)cc2Cl)c1-n1c(C)ccc1C	3.94	5	141	0.05	0.028	0.025	inactive		
Cc1c(C(=O)NN2CCCCC2)nn(-c2ccc(F)cc2F)c1-n1cccc1	2.4	3							

SMILES	Ki (Cannabinoid receptor 2) [µM]	IC50 (Cannabinoid receptor 2; read-out: IC50) [µM]	Ratio Ki (Homo sapiens)	IC50 (Cannabinoid receptor 1 [1]) [µM]	Ki (Cannabinoid receptor 1 [1]) [µM]	EC50 (Cannabinoid receptor 1 [2]) [µM]	Activity [3]	IC50 (Cannabinoid receptor 2; hek293)	Activity [4]
Cc1c(C(=O)NN2CCCCC2)nn(-c2ccccc2)c1-n1cccc1	> 3.94			> 5	> 2.82			Not Active	
Cc1c(C(=O)NN2CCOCC2)nn(-c2ccc(F)cc2F)c1-n1cccc1	> 3.94	> 5		> 5	> 2.82				
Cc1c(C(=O)NCc2ccc(Cl)c(Cl)c2)nn(-c2ccc(F)cc2F)c1-n1cccc1	0.39	0.5							
O=C(NN1CCCCC1)c1cc(-n2cccc2)n(-c2ccccc2)n1	> 3.94			> 5	> 2.82				
Cc1c(C(=O)NC2CCCCC2)nn(-c2ccc(Cl)c(Cl)c2)c1-n1c(C)ccc1C	0.0013	0.0017	0.093	0.025	0.014				
N#Cc1c(C(=O)NN2CCCCC2)nn(-c2ccccc2)c1-n1cccc1	> 3.94			> 5	> 2.82				
Cc1nn(-c2ccc(Cl)cc2)c(-n2cccc2)c1C(=O)NCc1ccc(Cl)c(Cl)c1	> 3.94								
Cc1c(C(=O)NCc2ccc(Cl)c(Cl)c2)nn(-c2ccc(Cl)cc2Cl)c1-n1cccc1	0.51	0.65							
N#Cc1c(C(=O)NCc2ccc(Cl)c(Cl)c2)nn(-c2ccccc2)c1-n1cccc1	> 3.94	> 5							
Cc1c(C(=O)NN2CCCCC2)nn(-c2ccc(Cl)c(Cl)c2)c1-n1c(C)ccc1C	0.029	0.037							
Cc1c(C(=O)NN2CCCCC2)nn(-c2ccc(Cl)cc2)c1-n1cccc1	2.18	2.77	19.8	0.2	0.11				
N#Cc1c(C(=O)NN2CCCCC2)nn(-c2ccc(Cl)cc2)c1-n1cccc1	> 3.94		> 1.4	5	2.82				
Cc1c(C(=O)NC2CCCCC2)nn(-c2ccc(Cl)c(Cl)c2)c1-n1cccc1	0.0017	0.0022	0.3	0.01	0.0056	0.001	inactive		Active
Cc1c(C(=O)NCc2ccc(Cl)c(Cl)c2)nn(-c2c(Cl)cc(Cl)cc2Cl)c1-n1cccc1	> 3.94	> 5							
O=C(NN1CCCCC1)c1cc(-n2cccc2)n(-c2ccc(Cl)cc2)n1	> 3.94								
Cc1c(C(=O)NN2CCCCC2)nn(-c2ccc(Cl)cc2Cl)c1-n1cccc1	1.73	0.2	0.94	3.3	1.85				
Cc1c(C(=O)NC2CCCCC2)nn(-c2ccc(F)cc2F)c1-n1c(C)ccc1C	0.57	0.72							
